Results on 55 compounds are retold here after PubChem BioAssay AID504382 (The Scripps Research Institute Molecular Screening Center, 2011).

Hit rate of the full screen: of about 2,500 compounds, about 460 (18%) were called active. These entries were drawn from the full list. A number with no mark means an inactive call.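 The calls were made as follows: active = mean activation above a cutoff of low control average plus 3 SD from the earlier screen (cut at about 12% in these data); inactive = the rest.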

The nature of this test: IANBD-channel fluorescence artefacts in buffer – biochemical, artefact control for cardiac RTF calcium sensitizer project, confirmation (AID 504382). Conditions: IANBD fluorescence interference counterscreen, EC20 Ca2+, at 7.2 µM, stronger effect = higher value, scaled: EC20 calcium 0, EC100 calcium 100. The procedure, abridged: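 Also added: EC20 calcium, 0.472 mM; dosing: single nominal 7.2 µM compound dose, 0.7% DMSO final; timing: 15 min, 25 °C; detection: fluorescence intensity, excitation 480 nm, emission 540 nm; replicates: each compound tested in triplicate wells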
Turning to `CCN(CC)c1ccc(/C=C(\C#N)C(=O)NCc2ccccc2)cc1`, the fluorescence artifact activation was 13.8% (active).

As to `CC(=O)NC(CCS(C)(=O)=O)C(=O)Nc1cc(C)on1` (stereo not given), the fluorescence artifact activation was 0.57%.

On to `COc1ccc(C2C(C#N)=C(N)SC(N)=C2C#N)cc1OC`, for which the fluorescence artifact activation was 0.15%.

For the compound `CN1CC=C2C(C#N)=C(N)C(C#N)(C#N)C(Cc3ccccc3)C2C1` (stereo not given), the fluorescence artifact activation is 0.22%.

`c1ccc(-c2nc(-c3ccco3)n3ccccc23)cc1`: the fluorescence artifact activation was 0.05%.

With `O=c1c(/C=N/Nc2ccccc2)c(Sc2nnnn2-c2ccccc2)nc2ccccn12`, the fluorescence artifact activation was -0.06%.

As to `COc1ccccc1-c1nnc(SCC(=O)Nc2ccc3[nH]c(=O)[nH]c3c2)n1N`, the fluorescence artifact activation was -0.06%.

For `Cc1cccc(NC(=O)CSc2nnc(CSc3nc(C)cc(C)n3)n2Cc2ccco2)c1`, the fluorescence artifact activation was 1.92%.

As for `O=C1c2ccccc2C(=O)N1c1ccc(Cc2ccncc2)cc1`, the fluorescence artifact activation was 5.28%.

For the compound `CCC1OC23CCCCC2C(C#N)(C(=N)O3)C1(C#N)C#N` (stereo not given), the fluorescence artifact activation was 0.21%.

For the compound `CCOC(=O)/C(C#N)=C(C)/C=C1\Sc2ccccc2N1CC`, the fluorescence artifact activation was 4.14%.

For `CCC(=O)Nc1ccc(NC(=S)NC(=O)c2oc3ccccc3c2C)cc1`, the fluorescence artifact activation is 0.25%.

In the case of `CCOc1cc(N(CC)CC)ccc1/C=C(/C#N)c1nc2ccccc2[nH]1`, the fluorescence artifact activation was 0.26%.

Take `CC1=CC(=C(C#N)c2nc3ccccc3s2)C=C(C)N1c1ccc(F)cc1`: the fluorescence artifact activation is 11.2%.

As for `C=CCN1C(=O)[C@@H]2Cc3c([nH]c4ccccc34)C(c3ccc(O)cc3)N2C1=S` (stereo not given in full), the fluorescence artifact activation was -0.05%.

For the compound `CC(=O)Oc1ccc(N2C(=O)C3C(C2=O)C(C(=O)c2ccc(Cl)cc2)N2CCCC32)cc1` (stereo not given), the fluorescence artifact activation is 12.2% (active).

For `COc1ccc2noc3c2c1C(=O)c1ccccc1-3`, the fluorescence artifact activation was 0.01%.

With `C=CCn1c(=O)/c(=C/c2cc(OC)c(OC)c(OC)c2)s/c1=C(/C#N)c1nc2ccccc2n1C`, the fluorescence artifact activation was 0.02%.

With `Cc1ccc(/C=C/C(=O)N2CCN(S(=O)(=O)c3ccc(C)c(C)c3)CC2)o1`, the fluorescence artifact activation was 2.09%.

`N#C/C(=C\c1ccc(-c2ccc(F)cc2)o1)C(=O)Nc1nc(-c2cccs2)cs1`: the fluorescence artifact activation is 15.1% (active).

Consider `COc1cc(-c2c(-c3ccc4c(c3)OCO4)noc2C)ccc1F`, for which the fluorescence artifact activation was 6.28%.

For the compound `CC(=O)Nc1ccc(SCC(=O)NNC(=O)CN(C)S(=O)(=O)c2ccc(C)cc2)cc1`, the fluorescence artifact activation was 70.4% (active).

For `COC(=O)c1ccc(CS(=O)(=O)c2ccc(F)cc2)o1`, the fluorescence artifact activation is 0.08%.

For the compound `CCOCCCNS(=O)(=O)c1ccc(NC(=O)c2ccc(OC)c([N+](=O)[O-])c2)cc1`, the fluorescence artifact activation is 0.52%.

As to `Cc1ccc(N=Nc2c(O)[nH]c3ccc(F)cc23)cc1`, the fluorescence artifact activation was 6.29%.

With `Cc1nc(Cl)c2c(n1)NC1=C(O2)C(=O)CCC1`, the fluorescence artifact activation was 0.77%.

In the case of `CCCCn1c(N)c(N(CC(C)C)C(=O)Cc2ccc(S(=O)(=O)N3CCOCC3)s2)c(=O)[nH]c1=O`, the fluorescence artifact activation was 3.01%.

Take `COc1cc(Cl)c(S(=O)(=O)NCc2ccccn2)cc1Cl`: the fluorescence artifact activation is -0.05%.

Turning to `CSc1cccc(NC(=O)c2ccc(Cl)nc2)c1`, the fluorescence artifact activation was -0.04%.

Turning to `CC(CCc1ccc(O)cc1)NCCC(c1ccccc1)c1ccccc1` (stereo not given), the fluorescence artifact activation was 13.1% (active).

Regarding `COc1ccc(N=Nc2nc3ccc(Br)cc3n2C)cc1`, the fluorescence artifact activation was 0.16%.

For `CCOc1ccc(C2C(C#N)=C(N)SC(N)=C2C#N)cc1OCC`, the fluorescence artifact activation was 11.7% (active).

For the compound `C[C@H](CO)N1C[C@H](C)[C@@H](CN(C)Cc2ccc(Oc3ccccc3)cc2)Oc2c(NC(=O)C3CC3)cccc2C1=O`, the fluorescence artifact activation is 20.1% (active).

Turning to `FC(F)(F)c1cccc(-c2nc(COc3ccc(Cl)cc3Cl)no2)c1`, the fluorescence artifact activation is 2280% (active).

With `COc1ccc2nc(C)cc(NCc3ccc(F)cc3)c2c1`, the fluorescence artifact activation was 0.15%.

As for `O=C1OCC/C1=C\c1ccccc1O`, the fluorescence artifact activation is -0.06%.

Consider `Cc1cc[n+](-c2[nH]c(=O)sc2/C=N/NC([S-])=Nc2ccccc2)cc1C`, for which the fluorescence artifact activation was 0.4%.

Regarding `O=C(CCc1ccc(S(=O)(=O)NCCc2ccccc2)cc1)N1CCN(Cc2ccc3c(c2)OCO3)CC1`, the fluorescence artifact activation is -0.04%.

Turning to `Cc1cc(C=C2C(=O)c3ccccc3C2=O)c(C)n1-c1ccc(Cl)cc1`, the fluorescence artifact activation was -0.07%.

For the compound `CCCCCn1nc(-c2ccccc2)c2nc3ccccc3nc21`, the fluorescence artifact activation was 20.1% (active).

Take `COc1ccc(CCNC(=O)COC(=O)c2cc(=O)[nH]c3ccccc23)cc1`: the fluorescence artifact activation is 15.4% (active).

For `NC(=O)c1c[nH]c2ccccc12`, the fluorescence artifact activation is 288% (active).

For the compound `C=CCn1c(O)c(CN2CCN(Cc3ccccc3)CC2)c(C)c(C#N)c1=O`, the fluorescence artifact activation was 0.03%.

Take `O=C(c1ccccc1)c1ccccc1C(=O)c1ccccc1`: the fluorescence artifact activation was 0.23%.

With `COc1cc(OC)c(C(=O)OC(C)C(=O)Nc2cccc(C(F)(F)F)c2)cc1OC` (stereo not given), the fluorescence artifact activation is 1.83%.

As for `Cc1ccccc1-n1nnnc1SCC(C)C`, the fluorescence artifact activation is 32.8% (active).

As to `COc1cc(/C=C(\C#N)C(=O)c2c[nH]c3ccccc23)cc(OC)c1O`, the fluorescence artifact activation was 0.14%.

For the compound `O=C(O)c1ccccc1C1=Nc2ccc(O)cc2Oc2cc(O)ccc21`, the fluorescence artifact activation is 0.18%.

`O=C1Nc2ccccc2/C1=C/c1cnc(-c2ccccc2)[nH]1`: the fluorescence artifact activation was 36.5% (active).

As to `C=CCOc1ccc(CNc2ccc3[nH]c(=O)[nH]c3c2)cc1OCC`, the fluorescence artifact activation is 5.69%.

Turning to `COc1ccc2[nH]c3c(c2c1)CCN1C(=O)C(CC(=O)NCCCn2ccnc2)C[C@H](C(=O)N2CCCCC2)[C@@]31C` (stereo not given in full), the fluorescence artifact activation was -0.02%.

With `COC(=O)c1sccc1NC(=O)CSCC(=O)O`, the fluorescence artifact activation was 0.05%.

Turning to `O=C(CCSc1nnc(-c2ccco2)o1)Nc1ccccc1`, the fluorescence artifact activation was 24.7% (active).

For the compound `COc1ccccc1Nc1ncc(C(=O)N2CCC(C(N)=O)CC2)c2ccccc12`, the fluorescence artifact activation is -0.02%.

With `NC(=S)Nc1c(Cl)cccc1Cl`, the fluorescence artifact activation is -0.03%.
